Assay results reported in ChEMBL document CHEMBL5724801, “EUbOPEN Chemogenomics Library - Multiplex” (2024).
Several values for one entry are separate records, joined by “and”; a condition that tells them apart may be missing. Equal values may be shown once.

Tested on: U2OS
Assay: Multiplex assay against U2OS
Format: toxicity, cell-based
Conditions: human
How it was run: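 Values for tubulin, mitochondrial-mass and membrane-permeability phenotypes are per cents of cells with healthy nuclei. These cells were identified by CellPathfinder machine-learning gating of live cells that had been stained at seeding with Hoechst33342, BioTracker Green Microtubule Cytoskeleton Dye, MitoTracker Red and Annexin V Alexa Fluor 680 and imaged on a CQ1 microscope at 37°C and 5% CO2 after compound addition. The gating first set Hoechst high-intensity objects apart from normal cells, then split normal cells into healthy, pyknosed or fragmented nuclei, and pyknosed cells into mitotic or apoptotic.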

[1] = 12 h, 1 µM, compound concentration 1 uM
[2] = 12 h, 10 µM, compound concentration 10 uM
[3] = 24 h, 1 µM, compound concentration 1 uM
[4] = 24 h, 10 µM, compound concentration 10 uM
[5] = 48 h, 1 µM, compound concentration 1 uM
[6] = 48 h, 10 µM, compound concentration 10 uM

NCCc1cn(S(=O)(=O)c2c(Cl)nc3sccn23)c2ccccc12.O=C(O)C(=O)O
Population Apoptotic (%) [1]: 66% and 81% | Population Fragmented Nuclei (%) [1]: 30% and 17% | Population Healthy Nuclei (%) [1]: 58% and 72% | Population Hoechst High Intensity Objects (%) [1]: 1% | Population Membrane Permeable-Phenotype (%) [1]: 9% and 4% | Population Mitochondria Different-Phenotype (%) [1]: 6% and 8% | Population Mitotic Cells (%) [1]: 33% and 18% | Population Normal (%) [1]: 98% | Population Pyknosed Nuclei (%) [1]: 10% and 9% | Population Tubulin-Different-Phenotype (%) [1]: 6% | Total Cell Count [1]: 280 and 116 | Population Apoptotic (%) [2]: 71% and 82% | Population Fragmented Nuclei (%) [2]: 26% and 20% | Population Healthy Nuclei (%) [2]: 42% and 53% | Population Hoechst High Intensity Objects (%) [2]: 5% and 4% | Population Membrane Permeable-Phenotype (%) [2]: 42% and 30% | Population Mitochondria Different-Phenotype (%) [2]: 60% and 71% | Population Mitotic Cells (%) [2]: 28% and 17% | Population Normal (%) [2]: 94% and 95% | Population Pyknosed Nuclei (%) [2]: 30% and 26% | Population Tubulin-Different-Phenotype (%) [2]: 59% and 50% | Total Cell Count [2]: 221 and 115 | Population Apoptotic (%) [3]: 69% and 78% | Population Fragmented Nuclei (%) [3]: 25% and 20% | Population Healthy Nuclei (%) [3]: 66% and 70% | Population Hoechst High Intensity Objects (%) [3]: 1% | Population Membrane Permeable-Phenotype (%) [3]: 6% and 9% | Population Mitochondria Different-Phenotype (%) [3]: 5% and 7% | Population Mitotic Cells (%) [3]: 30% and 21% | Population Normal (%) [3]: 98% | Population Pyknosed Nuclei (%) [3]: 8% and 9% | Population Tubulin-Different-Phenotype (%) [3]: 3% and 7% | Total Cell Count [3]: 326 and 151 | Population Apoptotic (%) [4]: 83% and 86% | Population Fragmented Nuclei (%) [4]: 29% and 20% | Population Healthy Nuclei (%) [4]: 38% and 46% | Population Hoechst High Intensity Objects (%) [4]: 6% and 3% | Population Membrane Permeable-Phenotype (%) [4]: 26% | Population Mitochondria Different-Phenotype (%) [4]: 63% and 67% | Population Mitotic Cells (%) [4]: 16% and 13% | Population Normal (%) [4]: 93% and 96% | Population Pyknosed Nuclei (%) [4]: 31% and 33% | Population Tubulin-Different-Phenotype (%) [4]: 26% and 38% | Total Cell Count [4]: 240 and 116 | Population Apoptotic (%) [5]: 81% and 85% | Population Fragmented Nuclei (%) [5]: 21% | Population Healthy Nuclei (%) [5]: 70% and 66% | Population Hoechst High Intensity Objects (%) [5]: 1% and 6% | Population Membrane Permeable-Phenotype (%) [5]: 5% and 10% | Population Mitochondria Different-Phenotype (%) [5]: 4% and 7% | Population Mitotic Cells (%) [5]: 18% and 14% | Population Normal (%) [5]: 98% and 93% | Population Pyknosed Nuclei (%) [5]: 8% and 12% | Population Tubulin-Different-Phenotype (%) [5]: 2% and 7% | Total Cell Count [5]: 454 and 182 | Population Apoptotic (%) [6]: 92% | Population Fragmented Nuclei (%) [6]: 37% and 29% | Population Healthy Nuclei (%) [6]: 27% and 34% | Population Hoechst High Intensity Objects (%) [6]: 7% | Population Membrane Permeable-Phenotype (%) [6]: 25% and 42% | Population Mitochondria Different-Phenotype (%) [6]: 56% and 65% | Population Mitotic Cells (%) [6]: 7% | Population Normal (%) [6]: 92% | Population Pyknosed Nuclei (%) [6]: 35% | Population Tubulin-Different-Phenotype (%) [6]: 25% and 42% | Total Cell Count [6]: 241 and 127

COc1cc(Nc2ncc3c(n2)-c2ccc(Cl)cc2C(c2c(F)cccc2OC)=NC3)ccc1C(=O)O [ALISERTIB]
Population Apoptotic (%) [1]: 63% and 71% | Population Fragmented Nuclei (%) [1]: 23% and 35% | Population Healthy Nuclei (%) [1]: 65% and 55% | Population Hoechst High Intensity Objects (%) [1]: 1% and 4% | Population Membrane Permeable-Phenotype (%) [1]: 4% and 8% | Population Mitochondria Different-Phenotype (%) [1]: 3% and 4% | Population Mitotic Cells (%) [1]: 36% and 28% | Population Normal (%) [1]: 98% and 95% | Population Pyknosed Nuclei (%) [1]: 10% and 8% | Population Tubulin-Different-Phenotype (%) [1]: 3% and 11% | Population Apoptotic (%) [2]: 79% and 71% | Population Fragmented Nuclei (%) [2]: 31% and 12% | Population Healthy Nuclei (%) [2]: 57% and 82% | Population Hoechst High Intensity Objects (%) [2]: 3% and 2% | Population Membrane Permeable-Phenotype (%) [2]: 11% and 5% | Population Mitochondria Different-Phenotype (%) [2]: 5% and 1% | Population Mitotic Cells (%) [2]: 20% and 28% | Population Normal (%) [2]: 96% and 97% | Population Pyknosed Nuclei (%) [2]: 11% and 5% | Population Tubulin-Different-Phenotype (%) [2]: 4% and 0% | Population Apoptotic (%) [3]: 78% and 75% | Population Fragmented Nuclei (%) [3]: 26% and 20% | Population Healthy Nuclei (%) [3]: 64% and 63% | Population Hoechst High Intensity Objects (%) [3]: 1% and 2% | Population Membrane Permeable-Phenotype (%) [3]: 9% and 6% | Population Mitochondria Different-Phenotype (%) [3]: 4% and 2% | Population Mitotic Cells (%) [3]: 21% and 25% | Population Normal (%) [3]: 98% and 97% | Population Pyknosed Nuclei (%) [3]: 8% and 15% | Population Tubulin-Different-Phenotype (%) [3]: 5% and 2% | Population Apoptotic (%) [4]: 84% and 90% | Population Fragmented Nuclei (%) [4]: 30% and 12% | Population Healthy Nuclei (%) [4]: 55% and 77% | Population Hoechst High Intensity Objects (%) [4]: 4% | Population Membrane Permeable-Phenotype (%) [4]: 13% and 9% | Population Mitochondria Different-Phenotype (%) [4]: 5% and 4% | Population Mitotic Cells (%) [4]: 15% and 9% | Population Normal (%) [4]: 95% | Population Pyknosed Nuclei (%) [4]: 13% and 9% | Population Tubulin-Different-Phenotype (%) [4]: 4% and 5% | Population Apoptotic (%) [5]: 85% and 78% | Population Fragmented Nuclei (%) [5]: 28% and 29% | Population Healthy Nuclei (%) [5]: 59% and 53% | Population Hoechst High Intensity Objects (%) [5]: 3% | Population Membrane Permeable-Phenotype (%) [5]: 6% and 11% | Population Mitochondria Different-Phenotype (%) [5]: 5% and 6% | Population Mitotic Cells (%) [5]: 14% and 21% | Population Normal (%) [5]: 96% | Population Pyknosed Nuclei (%) [5]: 12% and 17% | Population Tubulin-Different-Phenotype (%) [5]: 3% and 4% | Population Apoptotic (%) [6]: 88% | Population Fragmented Nuclei (%) [6]: 34% and 16% | Population Healthy Nuclei (%) [6]: 44% and 70% | Population Hoechst High Intensity Objects (%) [6]: 9% and 5% | Population Membrane Permeable-Phenotype (%) [6]: 16% and 7% | Population Mitochondria Different-Phenotype (%) [6]: 9% and 3% | Population Mitotic Cells (%) [6]: 11% | Population Normal (%) [6]: 90% and 94% | Population Pyknosed Nuclei (%) [6]: 21% and 13% | Population Tubulin-Different-Phenotype (%) [6]: 9% and 2%

Cl.O=S(=O)(c1cccc2c(I)cccc12)N1CCCNCC1
Population Apoptotic (%) [1]: 56.67% and 27.27% | Population Fragmented Nuclei (%) [1]: 2.94% and 4.55% | Population Healthy Nuclei (%) [1]: 89.04% and 87.12% | Population Hoechst High Intensity Objects (%) [1]: 0% | Population Membrane Permeable-Phenotype (%) [1]: 1.5% and 1.74% | Population Mitochondria Different-Phenotype (%) [1]: 0.3% and 6.09% | Population Mitotic Cells (%) [1]: 43.33% and 72.73% | Population Normal (%) [1]: 100% | Population Pyknosed Nuclei (%) [1]: 8.02% and 8.33% | Population Tubulin-Different-Phenotype (%) [1]: 1.2% and 0% | Total Cell Count [1]: 374 and 132 | Population Apoptotic (%) [2]: 35.59% and 25% | Population Fragmented Nuclei (%) [2]: 1.04% and 0.7% | Population Healthy Nuclei (%) [2]: 86.75% and 74.13% | Population Hoechst High Intensity Objects (%) [2]: 0% | Population Membrane Permeable-Phenotype (%) [2]: 1.67% and 4.72% | Population Mitotic Cells (%) [2]: 64.41% and 75% | Population Normal (%) [2]: 100% | Population Pyknosed Nuclei (%) [2]: 12.22% and 25.17% | Population Tubulin-Different-Phenotype (%) [2]: 5.73% and 1.89% | Population Apoptotic (%) [3]: 47.27% and 30.77% | Population Fragmented Nuclei (%) [3]: 1.85% and 3.49% | Population Healthy Nuclei (%) [3]: 86.83% and 88.95% | Population Hoechst High Intensity Objects (%) [3]: 0% and 0.58% | Population Membrane Permeable-Phenotype (%) [3]: 1.42% and 0.65% | Population Mitochondria Different-Phenotype (%) [3]: 0% and 4.58% | Population Mitotic Cells (%) [3]: 52.73% and 69.23% | Population Normal (%) [3]: 100% and 99.42% | Population Pyknosed Nuclei (%) [3]: 11.32% and 7.56% | Population Tubulin-Different-Phenotype (%) [3]: 0.47% and 1.96% | Total Cell Count [3]: 486 and 173 | Population Apoptotic (%) [4]: 46.38% and 25% | Population Fragmented Nuclei (%) [4]: 1.31% and 1.69% | Population Healthy Nuclei (%) [4]: 87.4% and 73.6% | Population Hoechst High Intensity Objects (%) [4]: 0% | Population Membrane Permeable-Phenotype (%) [4]: 0.94% and 3.82% | Population Mitotic Cells (%) [4]: 53.62% and 75% | Population Normal (%) [4]: 100% | Population Pyknosed Nuclei (%) [4]: 11.29% and 24.72% | Population Tubulin-Different-Phenotype (%) [4]: 1.87% and 3.05% | Population Apoptotic (%) [5]: 40% and 50% | Population Fragmented Nuclei (%) [5]: 1.92% and 2.4% | Population Healthy Nuclei (%) [5]: 89.6% and 90.07% | Population Hoechst High Intensity Objects (%) [5]: 0% | Population Membrane Permeable-Phenotype (%) [5]: 0.88% and 3.42% | Population Mitochondria Different-Phenotype (%) [5]: 0% and 2.66% | Population Mitotic Cells (%) [5]: 60% and 50% | Population Normal (%) [5]: 100% | Population Pyknosed Nuclei (%) [5]: 8.47% and 7.53% | Population Tubulin-Different-Phenotype (%) [5]: 0.88% and 2.28% | Population Apoptotic (%) [6]: 44.03% and 45.31% | Population Fragmented Nuclei (%) [6]: 1.9% and 3.72% | Population Healthy Nuclei (%) [6]: 82.95% and 72.49% | Population Hoechst High Intensity Objects (%) [6]: 0.1% and 0% | Population Membrane Permeable-Phenotype (%) [6]: 1.26% and 4.62% | Population Mitochondria Different-Phenotype (%) [6]: 0.46% and 7.18% | Population Mitotic Cells (%) [6]: 55.97% and 54.69% | Population Normal (%) [6]: 99.9% and 100% | Population Pyknosed Nuclei (%) [6]: 15.14% and 23.79% | Population Tubulin-Different-Phenotype (%) [6]: 3.21% and 4.62%
